Data from ChEMBL document CHEMBL1154676, “Synthetic mRNA splicing modulator compounds with in vivo antitumor activity” (J Med Chem, 2009).

How the values were obtained:
U-251 = experiment: Growth inhibition of human U251 cells by sulforhodamine B assay; assay type: functional
SF-539 = experiment: Growth inhibition of human SF539 cells by sulforhodamine B assay; assay type: functional
HT-29 = experiment: Growth inhibition of human HT-29 cells by sulforhodamine B assay; assay type: functional
HCT-116 = experiment: Growth inhibition of human HCT116 cells by sulforhodamine B assay; assay type: functional
NCI-H460 = experiment: Growth inhibition of human NCI-H460 cells by sulforhodamine B assay; assay type: functional
NCI-H322M = experiment: Growth inhibition of human NCI-H322M cells by sulforhodamine B assay; assay type: functional
NCI-H226 = experiment: Growth inhibition of human NCI-H226 cells by sulforhodamine B assay; assay type: functional
HOP-92 = experiment: Growth inhibition of human HOP92 cells by sulforhodamine B assay; assay type: functional
HOP-62 = experiment: Growth inhibition of human HOP62 cells by sulforhodamine B assay; assay type: functional
EKVX = experiment: Growth inhibition of human EKVX cells by sulforhodamine B assay; assay type: functional
SR = experiment: Growth inhibition of human SR cells by sulforhodamine B assay; assay type: functional
[1] = Growth inhibition of human […] cells by sulforhodamine B assay; assay type: functional
K562 = experiment: Growth inhibition of human K562 cells by sulforhodamine B assay; assay type: functional
HL-60(TB) = experiment: Growth inhibition of human HL-60(TB) cells by sulforhodamine B assay; assay type: functional
[2] = Cytotoxicity against human BT-12 cells after 72 hrs by XTT assay; assay type: functional, cell-based; conditions: BT-12, 72 h
How it was run: (§1)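 Cells grown at 37 °C, 5% CO2; HFF in DMEM with 10% FBS, PrEC in prostate epithelial growth medium. Adherent lines seeded overnight, suspension lines same day; compounds diluted from DMSO stocks into media at various final concentrations, 72 h exposure. XTT reagent added 4 h, absorbance 490 nm (reference 690 nm). Growth as % of vehicle; IC50 from sigmoidal dose-response fit; mean ± SEM, three independent experiments.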

[3] = Cytotoxicity against human BT-14 cells after 72 hrs by XTT assay; assay type: functional, cell-based; conditions: BT-14, 72 h; how it was run: as §1
[4] = Cytotoxicity against human NB1643 cells after 72 hrs by XTT assay; assay type: functional, cell-based; conditions: NB-1643, 72 h; how it was run: as §1
SK-MEL-28 = experiment: Cytotoxicity against human SK-MEL-28 cells after 72 hrs by XTT assay; assay type: functional, cell-based; conditions: SK-MEL-28, 72 h; how it was run: as §1
SK-MEL-2 = experiment: Cytotoxicity against human SK-MEL-2 cells after 72 hrs by XTT assay; assay type: functional, cell-based; conditions: SK-MEL-2, 72 h; how it was run: as §1
WiDr = experiment: Cytotoxicity against human WiDr cells after 72 hrs by XTT assay; assay type: functional, cell-based; how it was run: as §1
JVM-2 = experiment: Cytotoxicity against human JVM2 cells after 72 hrs by XTT assay; assay type: functional, cell-based; conditions: JVM-2, 72 h; how it was run: as §1
Mus musculus [5] = experiment: Toxicity in NOD/SCID mouse assessed as phosphorus level at 5 to 50 mg/kg, iv and po for 5 days; assay type: organism-based; set-up: dose 5-50 mg/kg, route oral; conditions: in vivo, 120 h
Mus musculus [6] = experiment: Toxicity in NOD/SCID mouse assessed as total bilirubin level at 5 to 50 mg/kg, iv and po for 5 days; assay type: organism-based; set-up: dose 5-50 mg/kg, route oral; conditions: in vivo, 120 h
Mus musculus [7] = experiment: Toxicity in NOD/SCID mouse assessed as total necropsies at 5 to 50 mg/kg, […] for 5 days; assay type: organism-based; set-up: dose 5-50 mg/kg; conditions: in vivo, po, 120 h
Mus musculus [8] = experiment: Toxicity in NOD/SCID mouse assessed as globulin level at 5 to 50 mg/kg, […] for 5 days; assay type: organism-based; set-up: dose 5-50 mg/kg; conditions: in vivo, po, 120 h
Mus musculus [9] = experiment: Toxicity in NOD/SCID mouse assessed as creatinine level at 5 to 50 mg/kg, […] for 5 days; assay type: organism-based; set-up: dose 5-50 mg/kg; conditions: in vivo, po, 120 h
Mus musculus [10] = experiment: Toxicity in NOD/SCID mouse assessed as calcium level at 5 to 50 mg/kg, iv and po for 5 days; assay type: organism-based; set-up: dose 5-50 mg/kg, route oral; conditions: in vivo, 120 h
Mus musculus [11] = experiment: Toxicity in NOD/SCID mouse assessed as blood urea nitrogen level at 5 to 50 mg/kg, iv and po for 5 days; assay type: organism-based; set-up: dose 5-50 mg/kg, route oral; conditions: in vivo, 120 h
Mus musculus [12] = experiment: Toxicity in NOD/SCID mouse assessed as complete blood counts level at 5 to 50 mg/kg, […] for 5 days; assay type: organism-based; set-up: dose 5-50 mg/kg; conditions: in vivo, po, 120 h
T47D = experiment: Growth inhibition of human T47D cells by sulforhodamine B assay; assay type: functional
DU-145 = experiment: Growth inhibition of human DU145 cells by sulforhodamine B assay; assay type: functional
SN12C = experiment: Growth inhibition of human SN12C cells by sulforhodamine B assay; assay type: functional
A498 = experiment: Growth inhibition of human A498 cells by sulforhodamine B assay; assay type: functional
786-0 = experiment: Growth inhibition of human 786-0 cells by sulforhodamine B assay; assay type: functional
OVCAR-8 = experiment: Growth inhibition of human OVCAR8 cells by sulforhodamine B assay; assay type: functional
OVCAR-5 = experiment: Growth inhibition of human OVCAR5 cells by sulforhodamine B assay; assay type: functional
IGROV-1 = experiment: Growth inhibition of human IGROV1 cells by sulforhodamine B assay; assay type: functional
UACC-62 = experiment: Growth inhibition of human UACC62 cells by sulforhodamine B assay; assay type: functional
UACC-257 = experiment: Growth inhibition of human UACC257 cells by sulforhodamine B assay; assay type: functional
[13] = read-out: Log10GI50 (converted)
[14] = read-out: Log10LC50 (converted)

SMILES: CC(/C=C/[C@@H]1C[C@]2(CO2)CC(C)(C)O1)=C\C[C@H]1CC[C@@H](NC(=O)/C=C\[C@H](C)OC(=O)C(C)C)CC1
- GI50 (U-251; [13]): 0.363 µM
- CC50 (U-251; [14]): > 100 µM
- TGI (U-251; read-out: Log10TGI (converted)): > 100 µM
- GI50 (SF-539; [13]): 0.372 µM
- CC50 (SF-539; [14]): > 100 µM
- TGI (SF-539; read-out: Log10TGI (converted)): 18.6 µM
- GI50 (HT-29; [13]): 0.191 µM
- CC50 (HT-29; [14]): > 100 µM
- TGI (HT-29; read-out: Log10TGI (converted)): 10 µM
- GI50 (HCT-116; [13]): 0.0708 µM
- CC50 (HCT-116; [14]): > 100 µM
- TGI (HCT-116; read-out: Log10TGI (converted)): > 100 µM
- GI50 (NCI-H460; [13]): 0.501 µM
- CC50 (NCI-H460; [14]): > 100 µM
- TGI (NCI-H460; read-out: Log10TGI (converted)): > 100 µM
- GI50 (NCI-H322M; [13]): 2 µM
- CC50 (NCI-H322M; [14]): > 100 µM
- TGI (NCI-H322M; read-out: Log10TGI (converted)): 22.4 µM
- GI50 (NCI-H226; [13]): 2.45 µM
- CC50 (NCI-H226; [14]): > 100 µM
- TGI (NCI-H226; read-out: Log10TGI (converted)): > 100 µM
- GI50 (HOP-92; [13]): 0.575 µM
- CC50 (HOP-92; [14]): > 100 µM
- TGI (HOP-92; read-out: Log10TGI (converted)): > 100 µM
- GI50 (HOP-62; [13]): 0.457 µM
- CC50 (HOP-62; [14]): > 100 µM
- TGI (HOP-62; read-out: Log10TGI (converted)): > 100 µM
- GI50 (EKVX; [13]): 0.676 µM
- CC50 (EKVX; [14]): > 100 µM
- TGI (EKVX; read-out: Log10TGI (converted)): 12.9 µM
- GI50 (SR; [13]): 0.0589 µM
- CC50 (SR; [14]): > 100 µM
- TGI (SR; read-out: Log10TGI (converted)): 0.447 µM
- GI50 [1, 13]: 0.427 µM
- CC50 [1, 14]: > 100 µM
- TGI ([1]; read-out: Log10TGI (converted)): 4.68 µM
- GI50 (K562; [13]): 0.0457 µM
- CC50 (K562; [14]): > 100 µM
- TGI (K562; read-out: Log10TGI (converted)): > 100 µM
- GI50 (HL-60(TB); [13]): 0.129 µM
- CC50 (HL-60(TB); [14]): 74.1 µM
- TGI (HL-60(TB); read-out: Log10TGI (converted)): 0.525 µM
- IC50 [2]: 2.79 µM
- IC50 [3]: 1.34 µM
- IC50 [4]: 0.23 µM
- IC50 (SK-MEL-28): 0.55 µM
- IC50 (SK-MEL-2): 0.29 µM
- IC50 (WiDr): 0.91 µM
- IC50 (JVM-2): 0.19 µM
- Activity (Mus musculus [5]): Non-toxic
- Activity (Mus musculus [6]): Non-toxic
- Activity (Mus musculus [7]): Non-toxic
- Activity (Mus musculus [8]): Non-toxic
- Activity (Mus musculus [9]): Non-toxic
- Activity (Mus musculus [10]): Non-toxic
- Activity (Mus musculus [11]): Non-toxic
- Activity (Mus musculus [12]): Non-toxic
- GI50 (T47D; [13]): 0.389 µM
- CC50 (T47D; [14]): > 100 µM
- TGI (T47D; read-out: Log10TGI (converted)): 14.5 µM
- GI50 (DU-145; [13]): 0.55 µM
- CC50 (DU-145; [14]): > 100 µM
- TGI (DU-145; read-out: Log10TGI (converted)): > 100 µM
- GI50 (SN12C; [13]): 1.23 µM
- CC50 (SN12C; [14]): > 100 µM
- TGI (SN12C; read-out: Log10TGI (converted)): > 100 µM
- GI50 (A498; [13]): 3.39 µM
- CC50 (A498; [14]): > 100 µM
- TGI (A498; read-out: Log10TGI (converted)): 74.1 µM
- GI50 (786-0; [13]): 2.63 µM
- CC50 (786-0; [14]): > 100 µM
- TGI (786-0; read-out: Log10TGI (converted)): > 100 µM
- GI50 (OVCAR-8; [13]): 0.24 µM
- CC50 (OVCAR-8; [14]): > 100 µM
- TGI (OVCAR-8; read-out: Log10TGI (converted)): > 100 µM
- GI50 (OVCAR-5; [13]): 8.32 µM
- CC50 (OVCAR-5; [14]): > 100 µM
- TGI (OVCAR-5; read-out: Log10TGI (converted)): > 100 µM
- GI50 (IGROV-1; [13]): 0.851 µM
- CC50 (IGROV-1; [14]): > 100 µM
- TGI (IGROV-1; read-out: Log10TGI (converted)): > 100 µM
- GI50 (UACC-62; [13]): 0.513 µM
- CC50 (UACC-62; [14]): 46.8 µM
- TGI (UACC-62; read-out: Log10TGI (converted)): 4.68 µM
- GI50 (UACC-257; [13]): 3.63 µM
- CC50 (UACC-257; [14]): > 100 µM
- TGI (UACC-257; read-out: Log10TGI (converted)): 45.7 µM
